# Test results: ChEMBL document CHEMBL3608210, “LC-MS- and (1)H NMR Spectroscopy-Guided Identification of Antifungal Diterpenoids from Sagittaria latifolia” (J Nat Prod, 2015)
# Active and inactive are the calls of the source. The calls are words filed in the database; no cut-off is given here.
# Tests used:
# LLC-PK1 = assay: Cytotoxicity against pig LLC-PK1 cells assessed as reduction in cell viability incubated for 48 hrs by neutral red based assay; conditions: Sus scrofa, LLC-PK1, 48 h
# Procedure, shortened: (§1)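 Vero (African green monkey kidney […]) and LLC-PK1 (pig kidney epithelial) cells were obtained from ATCC. Cytotoxicity was read by neutral red uptake, with doxorubicin as the positive control. IC50 was taken as the concentration giving 50% growth inhibition of the mammalian cells.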
# Vero = assay: Cytotoxicity against african green monkey Vero cells assessed as reduction in cell viability incubated for 48 hrs by neutral red based assay; conditions: Chlorocebus sabaeus; procedure, shortened: as §1
# Cryptococcus neoformans [1] = assay: Antifungal activity against Cryptococcus neoformans ATCC 90113 assessed as inhibition of microbial growth incubated for 72 hrs at 30 degC by modified CLSI protocol based method; assay type: functional, organism-based; conditions: ATCC 90113, 72 h
# Procedure, shortened: (§2)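 Strains were obtained from ATCC, and amphotericin B served as the positive control. IC50 was the concentration giving 50% growth inhibition of fungal cells. MIC was the lowest concentration allowing no detectable growth. The highest concentration tested was 20 μg/mL.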
# [2] = tested on: Cryptococcus bacillisporus; assay: Antifungal activity against Cryptococcus gattii ATCC 32609 assessed as inhibition of microbial growth incubated for 72 hrs at 30 degC by modified CLSI protocol based method; assay type: functional, organism-based; conditions: ATCC 32609, 72 h; procedure, shortened: as §2
# Cryptococcus neoformans [3] = assay: Antifungal activity against Cryptococcus neoformans ATCC 90113 assessed as inhibition of microbial growth at 20 ug/ml incubated for 72 hrs at 30 degC by modified CLSI protocol based method; assay type: functional, organism-based; procedure, shortened: as §2
Compound,IC50 (LLC-PK1),IC50 (Vero),IC50 (Cryptococcus neoformans [1]),MIC (Cryptococcus neoformans [1]),IC50 [2],MIC [2],growth inhibition (GI) (Cryptococcus neoformans [3])
C=C[C@@]1(C)CC[C@H]2C(=CC[C@H]3[C@@](C)(CO)CCC[C@]23C)C1,42.5 µg/mL,37.5 µg/mL,9.2 µg/mL,> 20 µg/mL,6.8 µg/mL,20 µg/mL,
C=C[C@@]1(C)CC[C@H]2C(=CC[C@H]3[C@@](C)(CO[C@@H]4O[C@@H](CO)[C@H](O)[C@H]4O)CCC[C@]23C)C1,21.5 µg/mL,30 µg/mL,3.7 µg/mL,> 20 µg/mL,1.8 µg/mL,20 µg/mL,
COc1cccc2c1C(=O)c1c(O)c3c(c(O)c1C2=O)C[C@@](O)(C(=O)CO)C[C@@H]3O[C@H]1C[C@H](N)[C@H](O)[C@H](C)O1 [DOXORUBICIN],0.4 µg/mL,5.4 µg/mL,,,,,
C[C@@H]1[C@H](O)[C@@H](C)/C=C/C=C/C=C/C=C/C=C/C=C/C=C/[C@H](O[C@@H]2O[C@H](C)[C@@H](O)[C@H](N)[C@@H]2O)C[C@@H]2O[C@](O)(C[C@@H](O)C[C@@H](O)[C@H](O)CC[C@@H](O)C[C@@H](O)CC(=O)O[C@H]1C)C[C@H](O)[C@H]2C(=O)O [AMPHOTERICIN B],,,,0.7 µg/mL,0.1 µg/mL,0.3 µg/mL,
C=C[C@@]1(C)CC[C@H]2C(=CC[C@H]3[C@@](C)(CO[C@@H]4O[C@@H](COC(C)=O)[C@H](O)[C@H]4O)CCC[C@]23C)C1,,,,,,,inactive
